Most compounds without a hit are left out; they make up all but 5.9% or so of the library.
T cruzi growth-1 = inhibitors of T. cruzi proliferation; T. cruzi beta-gal in NIH3T3, GalScreen luminescence, 90 h; inhibition, % at 8.34 µM; 5.9% of 77,000 active;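 active = mean inhibition above about 93%, with at least 55% of replicates each passing it, limit read from the data, passing the limit was not always enough; inconclusive = only one of those two conditions holds; inactive = neither condition holds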
GASC1 inh = blocks human GASC-1 (KDM4C) demethylase activity; Q9H3R0; 0.15% of 96,000 active; inhibition, % at 12.5 µM; AID 720574; GST-KDM4C 2-372, H3K9me3 peptide, LANCE TR-FRET;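 active = mean replicate inhibition above about 25%, with at least 55% of replicates also reaching it, limit read from the data, passing the limit was not always enough; inconclusive = only one of those two conditions met; inactive = neither condition met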
Target sequence (Q9H3R0 2-372 limits assumed): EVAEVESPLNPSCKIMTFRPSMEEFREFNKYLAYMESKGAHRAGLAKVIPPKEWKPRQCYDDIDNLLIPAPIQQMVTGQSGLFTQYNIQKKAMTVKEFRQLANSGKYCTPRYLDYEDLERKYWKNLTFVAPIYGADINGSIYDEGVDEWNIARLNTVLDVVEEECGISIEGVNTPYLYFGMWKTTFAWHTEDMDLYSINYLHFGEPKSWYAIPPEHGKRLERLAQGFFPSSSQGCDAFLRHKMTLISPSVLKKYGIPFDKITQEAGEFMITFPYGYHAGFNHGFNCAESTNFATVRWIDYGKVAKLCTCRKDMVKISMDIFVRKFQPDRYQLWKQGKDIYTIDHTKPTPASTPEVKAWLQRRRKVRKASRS
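material = GST-tagged GASC-1 (JMJD2C) catalytic fragment, aa 2-372 | amount = enzyme final amount 10 nM | medium = HEPES buffer, pH 7.5, plus ascorbate | also added = H3K9me3 peptide substrate, Fe(II), 2-oxoglutarate | dosing = single dose | times = 30 min demethylation and 1 h detection at room temperature | detection = LANCE TR-FRET | read-out basis = Fall in 671/618 emission ratio as inhibition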
Pf Dd2 inh = blocks growth of Plasmodium falciparum Dd2 parasites | 2.3% of 94,000 active | AID 1159554 | activity change, % at 10 µM | P. falciparum Dd2 growth, SYBR Green, 72 h; active compounds read low; in the data active = activity change below about -80%; inconclusive = no clear call, values can overlap the other calls
IDH1 R132H inh = inhibitors of human IDH1 R132H; AID 624101; O75874; IDH1 R132H reductase, diaphorase/resazurin fluorescence, 60 min; 0.18% of 70,000 active; inhibition, % at 10 µM; in the data active = inhibition above about 34%; inconclusive = no clear call, values can overlap the other calls; inactive = below about 11%;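 also: 0% = DMSO and 100% = no enzyme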
T cruzi growth-2 = blocks T. cruzi growth in NIH3T3 host cells; shares compounds with T cruzi growth-1; AID 651739; 72% of 5,600 active; inhibition, % at 8.35 µM; T. cruzi beta-gal in NIH3T3, GalScreen luminescence, 90 h;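 active = mean replicate inhibition above about 95% and at least 55% of replicates individually reaching it, limit read from the data; inconclusive = only one of the two criteria is met; inactive = neither criterion is met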
T cruzi growth-3 = Trypanosoma cruzi proliferation inhibition; 21% of 5,600 active; shares compounds with T cruzi growth-1; inhibition, % at 2.09 µM; AID 651740; T. cruzi beta-gal in NIH3T3, GalScreen luminescence, 90 h;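 active = mean inhibition above about 95%, with at least 55% of replicates also reaching it, limit read from the data; inconclusive = meets just one of the two conditions; inactive = meets neither condition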;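 also: plate controls were neutral control median for no effect and positive control median for full effect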
NIH3T3 tox = cytotoxicity in mouse NIH/3T3 fibroblasts | shares compounds with T cruzi growth-1 | 14% of 5,600 active | AID 651742 | cytotoxicity (signal decrease), % at 8.35 µM | NIH/3T3 viability, CellTiter-Glo ATP luminescence, 90 h;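 active = mean signal decrease across replicates above about 35% based on untreated-well scatter, with enough replicates individually passing, limit read from the data; inconclusive = no rule stated though some were filed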;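 also: 0% = median of neutral control wells and 100% = median of positive control wells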
NIH3T3 tox 2 = kills mouse NIH/3T3 fibroblasts; shares compounds with T cruzi growth-1; NIH/3T3 viability, CellTiter-Glo ATP luminescence, 90 h; inhibition, % at 24.9 µM; 56% of 5,600 active; AID 651744;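 active = mean loss of cell viability signal at or above a set limit, and enough replicates individually reaching it; inconclusive = meets only the mean limit or only the replicate share; inactive = meets neither condition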;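 also: 0% = median of neutral control wells and 100% = median of positive control wells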
An asterisk follows results filed as active; ? = inconclusive; / = no result given.

SMILES	T cruzi growth-1	GASC1 inh	Pf Dd2 inh	IDH1 R132H inh	T cruzi growth-2	T cruzi growth-3	NIH3T3 tox	NIH3T3 tox 2
O=C(c1cccc(F)c1)N1CCCCN2[C@H](CO)[C@H](c3ccc(-c4ccccc4)cc3)[C@@H]2C1	102*	-1	-7	/	113*	89	16	11
C[C@@H]1CN([C@H](C)CO)S(=O)(=O)c2ccc(C#CC3CCCC3)cc2O[C@H]1CN(C)C(=O)Cc1ccncc1	120*	-3	-69	/	101*	62	-4	99*
CCC(=O)N(C)C[C@@H]1Oc2cc(C#CC3CCCCC3)ccc2S(=O)(=O)N([C@H](C)CO)C[C@H]1C	82	-4	-37	/	/	/	/	/
C[C@@H]1CCCCO[C@@H](CN(C)Cc2ccc(Cl)c(Cl)c2)[C@H](C)CN([C@@H](C)CO)C(=O)c2cc(NC(=O)Cc3ccccc3)ccc2O1	63	1	-66	0	/	/	/	/
C[C@@H]1CN([C@H](C)CO)C(=O)c2cc(NC(=O)CCC(F)(F)F)ccc2O[C@@H]1CN(C)Cc1ccc(C(=O)Nc2ccccc2N)cc1	70	-1	-65	/	/	/	/	/
CCC(=O)N1CCCCN2[C@H](CO)[C@@H](c3ccc(C#CCOC)cc3)[C@@H]2C1	100*	1	0	/	1	22	-2	14
C[C@H]1CCCCO[C@H](CN(C)S(=O)(=O)c2ccc(F)cc2)[C@@H](C)CN([C@@H](C)CO)C(=O)c2cc(NC(=O)C3CCCCC3)ccc2O1	86	-1	-77	4	/	/	/	/
C[C@@H]1CN([C@H](C)CO)C(=O)c2cc(NC(=O)c3ccccc3)ccc2O[C@@H](C)CCCCO[C@H]1CN(C)Cc1ccccc1	103*	0	-78	/	113*	68	4	89*
N#C[C@H]1[C@@H](c2ccc(C3=CCCCC3)cc2)[C@H](CO)N1S(=O)(=O)c1cccc(F)c1	100*	1	-18	/	100*	64	45*	103*
O=C(C1CCCC1)N1CCCCN2[C@H](C1)[C@H](c1ccc(C#CC3CC3)cc1)[C@@H]2CO	114*	/	12	/	99*	53	8	21
C[C@@H]1CCCCO[C@H](CN(C)S(=O)(=O)c2ccccc2)[C@H](C)CN([C@@H](C)CO)C(=O)c2cc(NS(=O)(=O)c3cccs3)ccc2O1	?	-1	/	-1	103*	46	-10	-8
COc1ccc(OC)c(C(=O)CCC(=O)Nc2ccc(Cl)cc2)c1	/	/	/	-1	/	/	/	/
O=C(C[C@@H]1CC[C@@H]2[C@H](COC[C@@H](O)CN2CCC(F)(F)F)O1)N1CCC(Cc2ccccc2)CC1	?	-1	-2	/	?	51	4	-2
CN1C(=O)c2cc(NC(=O)c3cccc(Cl)c3)ccc2OC[C@H]2O[C@@H](CC(=O)NC3CCCCC3)CC[C@@H]21	/	1	8	/	/	/	/	/
Cc1cccc(-c2ccc([C@H]3[C@H](CO)N4CCCCN(C(=O)c5ccc6c(c5)OCO6)C[C@@H]34)cc2)c1	114*	0	-55	/	103*	49	33	103*
C[C@H](CO)N1C[C@H](C)[C@@H](CN(C)S(=O)(=O)c2ccc(Cl)cc2)OCCCC[C@H](C)Oc2ccc(NC(=O)Nc3ccc4c(c3)OCO4)cc2C1=O	106*	0	-64	/	114*	104*	2	-3
C[C@@H]1CCCCO[C@H](CN(C)Cc2ccccc2)[C@H](C)CN([C@@H](C)CO)C(=O)c2cc(NS(C)(=O)=O)ccc2O1	56	0	-31	-4	/	/	/	/
C[C@H](CO)N1C[C@H](C)[C@@H](CN(C)Cc2ccc(-c3ccccc3)cc2)Oc2cc(C#C[C@@H](C)O)ccc2S1(=O)=O	97*	-1	-61	/	87	107*	109*	104*
Cc1cccc(CN(C)C[C@@H]2Oc3ncc(/C=C/c4ccccc4)cc3C(=O)N([C@H](C)CO)C[C@@H]2C)c1	86	1	-60	0	/	/	/	/
O=C(NCCCN1CCOCC1)[C@H]1[C@H](CO)[C@H]2Cn3c(ccc(C4=CCCCC4)c3=O)[C@@H]1N2	33	-3	/	/	/	/	/	/
CCCNC(=O)C[C@H]1C[C@H]2c3cc(NC(=O)Nc4ccc(OC)cc4)ccc3O[C@H]2[C@H](CO)O1	37	-2	-3	0	/	/	/	/
Cc1cccc(-c2ccc(C3[C@@H]4CN(C(=O)c5ccncc5)C[C@H]3N4)cc2)c1 (stereo not given in full)	/	0	-9	/	/	/	/	/
COc1cccc(C(=O)Nc2ccc3c(c2)C(=O)N(C)C[C@@H](OC)[C@H](C)CN(CCc2ccccc2)[C@H](C)CO3)c1	100*	-1	?	0	104*	80	-16	-15
CS(=O)(=O)N(CC(=O)NC1CCCCC1)c1ccc(Cl)cc1Cl	/	/	/	0	/	/	/	/
COCC#Cc1ccc2c(c1)O[C@H](CN(C)S(=O)(=O)c1cccc(F)c1)[C@@H](C)CN([C@H](C)CO)S2(=O)=O	?	-1	-70	0	70	10	20	69*
COc1ccc([N+](=O)[O-])cc1CSc1nnc(-c2ccc(NC(C)=O)cc2)n1C	/	/	/	0	/	/	/	/
CN(C)S(=O)(=O)c1ccc(NC(=O)CCC(=O)O)cc1	/	/	/	-1	/	/	/	/
COc1ccc(S(=O)(=O)N(C)C[C@H]2Oc3cc(C#CC4CCCC4)ccc3S(=O)(=O)N([C@H](C)CO)C[C@@H]2C)cc1	68	2	-56	0	/	/	/	/
COc1ccc(NC(=O)Nc2ccc3c(c2)C(=O)N([C@@H](C)CO)C[C@@H](C)[C@@H](CN(C)Cc2ccc4c(c2)OCO4)OCCCC[C@H](C)O3)cc1	79	-1	-70	/	/	/	/	/

Screening data as filed in PubChem BioAssay.
